This note sets out measurements from ChEMBL document CHEMBL2203269, “Target-Activated Prodrugs (TAPs) for the Autoregulated Inhibition of MMP12” (ACS Med Chem Lett, 2012).

One may read the IC50 as the point on the concentration scale where inhibition reaches its midpoint. Read a low IC50 as inhibition by little substance. For orientation: half-life means how long it takes for the measured level to halve. Low readings indicate rapid decline, high ones slow decline.

Structures are written as SMILES. Residues, ends and D or L forms follow the SMILES beside them. *: point of attachment. Benzenesulfonyl(4-Ph) = O=S(=O)(c1ccc(-c2ccccc2)cc1)*; Benzenesulfonyl(4-OMe) = COc1ccc(S(=O)(=O)*)cc1

In data set [1] the target is Macrophage metalloelastase (Homo sapiens, UniProt P39900). The experiment in a line: Inhibition of human MMP12 by FRET reporter assay. In outline:
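Recombinant human MMP12 activity was read with the fluorogenic FRET reporter substrate LaRee5. Inhibition constants were reported as IC50.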
(In general: In a reporter assay the amount or activity of a reporter protein is the signal.)

The nature of data set [2]: Half life in TCN buffer at pH 7.5. In kind it is physicochemical. Put shortly:
(§1)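 Compounds incubated without enzyme in TCN buffer, pH 7.5, at 37 °C. Spontaneous hydrolysis of the N-acylated sulfonamide was followed by HPLC over time, and half-lives (h) were derived from the traces.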

A short description of data set [3]: Stability of compound in heat inactivated fetal calf serum. To be noted: cattle. The data set is classed as ADME.
The nature of data set [4]: Stability of compound in fetal calf serum. The data set is classed as ADME. To be noted: cattle.
Data set [5] can be described thus: Drug metabolism in TCN buffer assessed as hydrolysis at pH 7.5. In kind it is physicochemical. In outline: as §1

Macrophage metalloelastase, sequence (P39900 whole entry): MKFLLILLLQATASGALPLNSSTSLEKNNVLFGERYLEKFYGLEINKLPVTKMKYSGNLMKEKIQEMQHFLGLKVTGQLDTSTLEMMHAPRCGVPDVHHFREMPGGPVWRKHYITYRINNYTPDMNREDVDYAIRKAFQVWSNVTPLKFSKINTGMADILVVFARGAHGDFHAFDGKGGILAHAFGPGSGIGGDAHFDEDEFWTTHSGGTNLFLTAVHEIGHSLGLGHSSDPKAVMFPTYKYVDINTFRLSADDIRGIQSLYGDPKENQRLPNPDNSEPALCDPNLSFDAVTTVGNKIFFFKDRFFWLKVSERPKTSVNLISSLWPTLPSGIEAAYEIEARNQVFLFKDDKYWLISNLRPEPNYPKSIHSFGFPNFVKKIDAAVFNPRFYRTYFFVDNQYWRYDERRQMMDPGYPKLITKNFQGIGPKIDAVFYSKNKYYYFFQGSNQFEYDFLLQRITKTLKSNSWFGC

With `O=C(O)CNS(=O)(=O)c1ccc(-c2ccccc2)cc1`, the IC50 in data set [1] stood at 0.29 µM.
Take `COc1ccc(S(=O)(=O)N(CC(=O)O)C(=O)CNC(=O)[C@H](CC(C)C)NC(=O)[C@@H]2CCCN2C(=O)OCc2ccccc2)cc1`: in data set [2], the half-life was 27 h.
For the compound `COc1ccc(S(=O)(=O)N(CC(=O)N[C@@H](CC(C)C)C(=O)N[C@@H](CCC(=O)O)C(=O)N[C@@H](CCC(=O)O)C(=O)N[C@@H](C)C(N)=O)C(=O)CNC(=O)[C@@H]2CCCN2C(=O)OCc2ccccc2)cc1`, the half-life in data set [2] is 6.4 h.
`CC(C)C[C@H](NC(=O)CN(C(=O)[C@H](CC(C)C)NC(=O)[C@@H]1CCCN1C(=O)OCc1ccccc1)S(=O)(=O)c1ccc(-c2ccccc2)cc1)C(=O)N[C@@H](CCC(=O)O)C(=O)N[C@@H](CCC(=O)O)C(=O)N[C@@H](C)C(N)=O`: the Stability result in data set [3] and in data set [4] was “Stable” each time. This compound also gave a half-life in data set [2] of 5.1 h.
In turn, `COc1ccc(S(=O)(=O)N(CC(=O)N[C@@H](CC(C)C)C(=O)N[C@@H](CCC(=O)O)C(=O)N[C@@H](CCC(=O)O)C(=O)N[C@@H](C)C(N)=O)C(=O)[C@H](CC(C)C)NC(=O)[C@@H]2CCCN2C(=O)OCc2ccccc2)cc1` showed a half-life in data set [2] of 28 h.
For the compound `CC(C)C[C@H](NC(=O)[C@@H]1CCCN1C(=O)OCc1ccccc1)C(=O)N(CC(=O)O)S(=O)(=O)c1ccc(-c2ccccc2)cc1`, the Stability result in data set [3] and in data set [4] was “Stable” each time. Besides, in data set [2], the half-life is 27 h. The same compound yielded a 50% inhibitory concentration (IC50) in data set [1] of 13 µM.
For `COc1ccc(S(=O)(=O)N(CC(=O)O)C(=O)[C@H](CC(C)C)NC(=O)[C@@H]2CCCN2C(=O)OCc2ccccc2)cc1`, the half-life in data set [2] was 77 h.
For the compound `COc1ccc(S(=O)(=O)NCC(=O)N[C@@H](CC(C)C)C(=O)N[C@@H](CCC(=O)O)C(=O)N[C@@H](CCC(=O)O)C(=O)N[C@@H](C)C(N)=O)cc1` ({Benzenesulfonyl(4-OMe)}-GLEEA-NH2), the Drug metabolism result in data set [5] was “Not Active”.
Turning to `CC(C)C[C@H](NC(=O)CNS(=O)(=O)c1ccc(-c2ccccc2)cc1)C(=O)N[C@@H](CCC(=O)O)C(=O)N[C@@H](CCC(=O)O)C(=O)N[C@@H](C)C(N)=O` ({Benzenesulfonyl(4-Ph)}-GLEEA-NH2), the Drug metabolism result in data set [5] was “Not Active”. The compound further registered an IC50 in data set [1] of 48 µM.
